High-throughput results deposited in PubChem BioAssay by several laboratories.
CYP2C9 inhib: inhibitors of human CYP2C9. inhibition, % at 5 µM. CYP2C9 Supersomes, luciferin-H conversion, luminescence. P11712. 96,000 compounds, 20% hits;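 active = blocking of liver enzyme CYP2C9 beyond about 50% at 5 µM, limit read from the data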
CYP2C19 inhib: blocks human cytochrome P450 2C19. CYP2C19 Supersomes, luciferin-H EGE luminescence, 30 min. inhibition, % at 5 µM. 96,000 compounds, 21% hits;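 active = CYP2C19 inhibition above a set limit at 5 µM in the primary screen, cut at about 50% in these data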;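 note: plate controls were negative control wells for no effect and 2.5 mM tranylcypromine positive control for full effect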
Cav32 inh: inhibitors of human Cav3.2 T-type calcium channel | AID 449739 | O95180 | B-score at 10 µM | Cav3.2-expressing cells, Fluo-4 calcium fluorescence FDSS; active compounds read low | 100,000 compounds, 4% hits;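 active = single-dose well whose peak fluorescence ratio is a statistical outlier from its plate by either plate-standardised score or position-corrected B-score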
Rev-RRE block: HIV Rev-RRE protein-RNA interaction inhibition | Rev peptide-RRE RNA binding, FRET | P05866 | AID 704 | 97,000 compounds, 0.79% hits | inhibition, % at 8 µM;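 active = inhibition above the screen-wide mean plus 3 SD, cut at about 35% in these data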;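 note: 0% = median DMSO wells and 100% = median Neomycin B control wells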
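Test system: Cy5-tagged RRE RNA duplex with fluorescein-tagged Rev peptide | Read-out: % inhibition of FRET ratio versus controls | Probe or stimulus: Labelled Rev peptide | Incubation: 5 min RNA-compound premix plus 15 min binding step, 25 °C | Technique: FRET fluorescence readout | Benchmarks: DMSO low control, neomycin B high control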
CYP2C9 activ: CYP2C9 (human) activation; P11712; recombinant CYP2C9, luciferin-H conversion, luminescence; active compounds read high; factor 1 = untreated enzyme, 0 = blocked; activation factor at 5 µM; 96,000 compounds, 1.4% hits;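 active = activation factor of 2 or more for CYP2C9 at a 5 µM dose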;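 note: 0 = sulfaphenazole-blocked wells and 1 = vehicle-only wells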
CYP2C19 activ: increases human CYP2C19 enzyme activity; P33261; recombinant CYP2C19, luciferin-H EGE luminescence; active compounds read high; 0 = fully inhibited enzyme, 1 = untreated enzyme; activation factor at 5 µM; 96,000 tested, under 10 active; AID 1025;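 active = activation factor of at least 2 at 5 µM in the primary screen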;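 note: 0 = wells with 2.5 mM tranylcypromine and 1 = vehicle-only wells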
Starred values were filed as active, the others as inactive; . = no result shown; [ ] = dose if it differs, or a comment. Most compounds without a hit are left out; they make up all but 27% or so of the library.

SMILES	CYP2C9 inhib	CYP2C19 inhib	Cav32 inh	Rev-RRE block	CYP2C9 activ	CYP2C19 activ
Cc1cc(C2C(C#N)=C(N)OC3=C2C(=O)CCC3)c(C)s1 (configuration not stated)	22	51*	0.58	3	0.8	0.5
COC(=O)C(C)N1CCC(=O)c2ccccc2S1(=O)=O (configuration not stated)	.	.	0.68	.	.	.
CC(C)c1ccc(O)c(NC(=O)c2cccnc2)c1	48	70*	0.22	3	0.5	0.3
COc1cccc(C2C3CN(C)CC=C3C(C#N)=C(N)C2(C#N)C#N)c1OC (configuration not stated)	18	50	.	85*[fluorescence artefact?]	0.8	0.5
Cc1cccc2nc(=S)n(C(=O)c3ccco3)n12	76*	73*	0.74	3	0.2	0.3
Cc1nnc(NC(=O)CSc2cn(Cc3ccccc3)c3ccccc23)s1	-9	-1	-0.57	2	1.1	1
O=Cc1ccc(OCC(=O)NC(=O)NC2CCCCC2)cc1	16	46	0.64	7	0.8	0.5
COc1cccc(C(=O)Nc2ccccc2N2CCOCC2)c1	53*	62*	.	4	0.5	0.4
CC1(C)OC(=O)C(=CNC(Cc2c[nH]c3ccccc23)C(=O)O)C(=O)O1 (configuration not stated)	13	9	0.021	3	0.9	0.9
Cc1c(Cl)cccc1NC(=O)Cn1cccc1	-1	25	0.11	1	1	0.8
CN(C)C(=O)N1CCC(C(=O)NCc2ccccc2)CC1	6	0	0.012	.	0.9	1
Nc1nnc(SCc2cc3c(cc2Cl)OCO3)s1	49	70*	0.042	3	0.5	0.3
Cc1ccc2cc(C(c3nnnn3C3CCCC3)N(Cc3ccccc3)Cc3ccco3)c(=O)[nH]c2c1 (configuration not stated)	35	24	-2.6	5	0.7	0.8
CCn1c(SCC(=O)Nc2sc(C)c(C)c2C#N)nnc1C(C)C	91*	98*	0.47	4	0.1	0
CSc1nsc(SCCN2C(=O)c3ccccc3C2=O)n1	52*	80*	-1.1	-2	0.5	0.2
CC(NC(=O)c1cccs1)c1ccc2c(c1)OCO2 (configuration not stated)	76*	92*	0.41	4	0.2	0.1
COc1ccc(OC)c(N(CC(=O)NC2CC2)S(=O)(=O)c2ccc(C)cc2)c1	80*	84*	0.73	5	0.2	0.2
CC(C)OC(=O)CSc1nnc(-c2ccc(Cl)cc2)n1N	4	47	0.12	8	1	0.5
C/C(CC(=O)NCCCN1CCOCC1)=N\NC(=O)COc1ccc(Cl)cc1	-12	-4	1.5	4	1.1	1
Clc1ccc(CSc2nnnn2-c2ccc3c(c2)OCO3)c(Cl)c1	88*	89*	-3.5*	12	0.1	0.1
CC1Cc2nc(SCC(=O)N3CCN(c4ccccc4)CC3)n(CCc3ccccc3)c(=O)c2S1 (configuration not stated)	76*	31	-3.9	0	0.2	0.7
CS(=O)(=O)N1CCc2cc(-c3csc(NC(=O)C(c4ccccc4)c4ccccc4)n3)ccc21	58*	11	0.059	8	0.4	0.9
Cc1ccc(CNC(=O)CS(=O)(=O)CC(=O)O)cc1	6	7	-0.22	12	0.9	0.9
CO/N=C/c1ccc(N2CCN(C(=O)c3ccc(Cl)cc3Cl)CC2)c([N+](=O)[O-])c1	30	26	-1.6	4	0.7	0.7
CCOc1ccccc1NC(=O)CN(Cc1ccccc1)S(C)(=O)=O	42	94*	-1.1	-2	0.6	0.1
Clc1cccc(-c2nnc(SCc3nc4ccccc4[nH]3)n2Cc2ccco2)c1	87*	82*	-5.4*	11	0.1	0.2
CNC(=O)NC(=O)CSc1nc2cc(C(=O)OC)ccc2c(=O)n1-c1ccccc1	15	-1	-1.6	-2	0.8	1
COc1cccc(-c2nc(N3CCCCC3C)c3ccccc3n2)c1O (configuration not stated)	84*	24	0.48	1	0.2	0.8
